Measurements: publication PMC7438818 (CPT: Pharmacometrics & Systems Pharmacology, 2020)
Like-named read-outs stand apart in the source and are kept apart here. Blank lines part the entries; values can stand above or below the compound they belong to.

How the values were obtained:
[1] = system: TNFα release; assay: Simulated dose-response and equipotent dose relationship from the PK/PD model; type: in vivo, human; settings: for TNFα inhibition at the highest studied doses: dose-response curves
Summary of the method: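 The fitted PK/PD model was simulated to give dose-response curves, with response defined as average TNFα inhibition over 24 h after 5 consecutive daily oral doses. Confidence intervals came from repeated simulations using parameters sampled from the estimated covariance matrix. Equipotent doses were defined as those giving the same average inhibition. Their confidence intervals accounted simultaneously for the uncertainty of both dose-responses.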

[2] = type: in vivo, human
Summary of the method: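 Data pooled from single ascending dose (2–155 mg) and multiple ascending dose (10, 20, 40, 80, 125 mg) studies in healthy volunteers; prediabetic obese cohort and sub-LLOQ (5 nM) data excluded. Two-compartment model with first-order absorption and lag time on total plasma concentrations. Oral dose entered as a linear covariate on relative bioavailability and as a covariate on absorption rate. Lognormal interoccasion variability for days 1 and 5. Fitted by nonlinear mixed effects, FOCE.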

[3] = system: release of the cytokines TNFα, interferon-γ, interleukin-6, interleukin-8, macrophage inflammatory protein-1α and -1β; type: in vivo, human; settings: total plasma concentrations; six pro-inflammatory cytokines
Summary of the method: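 Static nonlinear mixed effects sigmoid Imax models related observed total plasma drug concentrations to ex vivo LPS-stimulated release of TNFα, IFN-γ, IL-6, IL-8, MIP-1α and MIP-1β. Data were pooled from the single and multiple ascending dose studies. Lognormal between-subject variability was used, with lognormal residual error (additive on log scale). Models were estimated by FOCE.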

[4] = ref data on file, AstraZeneca; cited from earlier work
[5] = system: TNFα release; assay: TNFα PK/PD model, lipopolysaccharide-stimulated whole blood ex vivo assay; type: in vivo, human; settings: for Sigmoidicity parameter γ: Imax-model of TNFα inhibition
Summary of the method: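 Whole blood was drawn straight into LPS-containing tubes and incubated, then ex vivo TNFα was measured. With PK parameters fixed, one common sigmoid Imax model was fitted for both compounds, driven by a weighted sum of plasma and transduction-compartment concentrations. The weight was estimated from data. The driving concentration was total for the test compound and unbound for the reference steroid. Nonlinear mixed effects, FOCE.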

[6] = type: in vivo, human; remark: listed apart in the source
[7] = literature average of plasma protein binding parameters ref 24, 25, 26, 27; cited from earlier work
[8] = average over 24 hours following 5 consecutive daily doses
[9] = unbound prednisolone, oral (apparent)

Absorption rate constant ka0 ([2]; absorption rate in the limit of zero dose): 38.2 h⁻¹ | Covariate model (dose on F) s ([2]; decrease in relative bioavailability F per mg dose, F=1-s×Dose): 0.00253 mg⁻¹ | Covariate model (dose on ka) α ([2]; dose-dependent absorption rate): 0.0592 mg⁻¹ | Covariate model (dose on ka) λ ([2]; dose-dependent absorption rate): 0.103 | Decrease of relative bioavailability ([2]; for every additional 4 mg AZD9567 dosed): ~ 1 % unit | half-life ([2]; human, plasma, oral): 4.4 h | Intercompartment clearance Q ([2]; total AZD9567): 0.500 L/h | Peripheral volume of distribution Vp ([2]; total AZD9567): 392 L | Clearance CL ([2]; total AZD9567, oral): 3.70 L/h | Central volume of distribution Vc ([2]; total AZD9567, oral (apparent)): 26.8 L | Contribution of the first phase to AUC ([2]; two-compartment model): 88%
Structure (SMILES): CC(C)[C@H](NC(=O)C(C)(F)F)[C@H](Oc1ccc2c(cnn2-c2ccc(=O)n(C)c2)c1)c1ccccc1 [AZD9567]
Average TNFα inhibition ([1]; AZD9567 40 mg, average over 24 hours following 5 consecutive daily doses): 43% | TNFα inhibition at the highest studied doses [1, 8]: 60–75% | Equipotent dose of AZD9567 (95% CI) ([1]; equipotent to prednisolone 20 mg): 40 mg | Doses required for equipotency relative to prednisolone ([1]; in vivo): roughly twofold higher doses | Unbound clearance relative to prednisolone ([2]; implied by the low fraction unbound): more than fivefold higher unbound clearance | Inhibition of cytokine release [3]: inhibited the release of the cytokines | Unbound fraction [4]: ^c Derived from the estimate of IC50 for total AZD9567 concentrations using an unbound fraction of 0.637%. | Sigmoidicity parameter γ [5]: 1.40 | Potency as inhibitor of TNFα release relative to prednisolone ([5]; unbound IC50 4.87 nM vs 17.0 nM): ~ 3.5 fold

half-life ([6]; human, plasma, oral): 1.9 h | Contribution of the first phase to AUC ([6]; unbound prednisolone): 66% | Inter-compartment clearance Q ([6]; unbound prednisolone): 5.81 L/h | Mean transit time tm ([6]; unbound prednisolone): 0.772 h | Peripheral volume of distribution Vp ([6]; unbound prednisolone): 23.6 L | Central volume of distribution Vc [6, 9]: 352 L | Clearance CL [6, 9]: 110 L/h | No. of transit compartments n ([6]; unbound prednisolone, transit compartment absorption): 8.11
Structure (SMILES): C[C@]12C=CC(=O)C=C1CC[C@@H]1[C@@H]2[C@@H](O)C[C@@]2(C)[C@H]1CC[C@]2(O)C(=O)CO [prednisolone]
TNFα inhibition at the highest studied doses [1, 8]: 60–75% | Equipotent dose of prednisolone ([1]; equipotent to 40 mg AZD9567, 95% CI of 14–29 mg): 20 mg | Estimated TNFα inhibition ([1]; prednisolone 20 mg, average over 24 hours following 5 consecutive daily doses): 43% | Inhibition of cytokine release [3]: inhibited the release of the cytokines | Sigmoidicity parameter γ [5]: 1.33 | Unbound fraction, high limit, literature average [7]: 53% | Unbound fraction, low limit, literature average [7]: 9%
